SKKanGAS inh = S. pyogenes SKKanGAS growth inhibitors in kanamycin, primary screen, streptokinase expression inhibitor project, SKKanGAS strain, BacTiter-Glo luminescence; inhibition, % at 7.5 µM; hit rate 1.3% among 300,000; 6 h;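 active = mean replicate score, as percent of positive control median, at least 50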;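 note: strain carries kanamycin resistance gene driven by streptokinase promoter and grows in 40 µg/ml kanamycin; loss of luminescence reflects streptokinase promoter inhibition or plain growth inhibition; 0% = median of DMSO wells and 100% = positive control at its reference dose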
CSC inhib = cancer stem cell viability inhibitors, primary screen, luminescence. inhibition, % at 7.5 µM. AID 2717, 2010. hit rate 1.1% among 300,000. cancer stem cell-like cells viability; in the data active = inhibition above about 75%; tested in HMLE shEcad cells
T cruzi inh = inhibitors of intracellular T. cruzi growth, primary screen, luminescence, NIH3T3 host cells; T. cruzi beta-gal in NIH3T3, 90 h; inhibition, % (no concentration beside the values); hit rate 1.4% among 300,000; AID 1885, 2009;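 active = mean inhibition across valid replicates above about 55%, limit read from the data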;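 note: signal also drops with host cell toxicity which is not excluded here; 0% = plate median of DMSO wells and 100% = zero luminescence signal; higher percent means less beta-gal luminescence so fewer parasites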
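System: NIH/3T3 fibroblasts plus reporter T. cruzi. Medium: DMEM plus 2% FBS. Probe or stimulus: 5000 reporter trypomastigotes per well. Compound: single 50 nL compound addition per well in DMSO. Incubation: co-culture of at least 90 h after 3 h attachment. Detection: GalScreen β-gal luminescence, detergent lysis, 60 min. Evaluation: parasite load inhibition, %.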
HIF activator = HIF pathway transcriptional activators, primary screen, cell-based, U2OS HRE-luciferase, luminescence. U2OS HRE-luciferase reporter; normalized: DMSO 0%, desferrioxamine 100%. hit rate 0.32% among 300,000. AID 1910, 2009. activation, % at 7.5 µM (by protocol);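 active = mean activation of at least 10% of the iron chelator positive control signal, with at least half of replicates also reaching 10%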
Beta cell apopt = inhibitors of cytokine-induced beta cell apoptosis, primary screen, luminescence | protection from apoptosis, % (concentration not given with the values) | AID 435005, 2010 | INS-1E cytokine-induced death, ATP luminescence, 48 h; percent of positive-control rescue, neutral wells zero | hit rate 0.8% among 300,000;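 active = Every replicate reaches about 75%, or at least half do and their mean reaches it too, limit read from the data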;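 note: 0% = cytokine-treated negative control wells and 100% = positive control rescue; higher means more ATP so stronger rescue from cytokine killing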
PfHsp90 set2 = growth inhibition of PfHsp90-expressing yeast, primary screen, antimalarial PfHsp90 inhibitor project, S. cerevisiae, BacTiter-Glo luminescence, single point, set 2; BacTiter-Glo ATP, 48 h; yeast lacking PDR1 and PDR3 efflux regulators; inhibition, % at 9.4 µM; hit rate 0.32% among 310,000; AID 504621, 2011;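 active = every replicate shows inhibition above about 80%, whatever the replicate mean, limit read from the data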;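 note: 0% = DMSO neutral controls and 100% = 20 µM radicicol positive controls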
Active calls of the source: *. Shown are actives, neighbours in structure and some others; about 3.6% of the full set was active somewhere.

What do the screens show for `Cc1ccc(C)c(S(=O)(=O)N2CCCCC2CCNC(=O)C(=O)NCc2ccncc2)c1` (stereo not drawn)?
SKKanGAS inh: -8.5; CSC inhib: -5.2; T cruzi inh: 13.5; HIF activator: -0.1; Beta cell apopt: 3.7; PfHsp90 set2: 2.6

How did O=C(NC(=S)NNC(=O)[C@H]1C[C@@H]1c1ccccc1)c1ccc(F)cc1 do in these assays?
SKKanGAS inh: 82.2*; CSC inhib: 22.5; T cruzi inh: 4.0; HIF activator: -0.4; PfHsp90 set2: 6.9

How did CC(=O)c1c(O)cc(=O)oc1-c1ccc(C)cc1 do in these assays?
SKKanGAS inh: 7.5; CSC inhib: -13.4; T cruzi inh: 8.3; HIF activator: 0.6; PfHsp90 set2: -8.2

What do the screens show for `CCOC(=O)c1c(Nc2ccccc2N)cc(C)nc1C`?
T cruzi inh: 13.5; HIF activator: 0.0; Beta cell apopt: -7.1; PfHsp90 set2: -17.0

Results for CCOc1ccccc1N1CCN(c2ncnc3scc(-c4ccc(OC)cc4)c23)CC1 ?
SKKanGAS inh: 35.5; CSC inhib: 6.9; T cruzi inh: 60.7*; HIF activator: -0.1; Beta cell apopt: 4.3; PfHsp90 set2: -46.0

How did CCN(CC(=O)Nc1ccc2c(c1)OCCO2)C(=O)c1cc(=O)[nH]c2ccccc12 do in these assays?
SKKanGAS inh: -18.3; CSC inhib: -0.4; T cruzi inh: -3.7; HIF activator: 0.8; Beta cell apopt: -2.2; PfHsp90 set2: -13.6

Results for Nc1c(N(CCC2=CCCCC2)C(=O)COc2ccc(F)cc2)c(=O)[nH]c(=O)n1Cc1ccccc1 ?
CSC inhib: 73.8; Beta cell apopt: 97.0*; PfHsp90 set2: -1.7

How did CN(C)C(CNc1ncnc2sccc12)c1cccs1 (stereo not drawn) do in these assays?
SKKanGAS inh: -11.0; CSC inhib: -2.3; T cruzi inh: -3.9; HIF activator: 0.1; Beta cell apopt: -0.3; PfHsp90 set2: 4.7

What do the screens show for `COc1ccc(N(Cc2ccccc2)S(=O)(=O)c2cccc(C(=O)NCC3CCCO3)c2)cc1` (stereo not drawn)?
PfHsp90 set2: 15.6

How did CCCn1c2ccccc2c2cnn(CC(=O)NC3CCCC(C)C3C)c(=O)c21 (stereo not drawn) do in these assays?
SKKanGAS inh: 0.7; CSC inhib: -14.1; T cruzi inh: 0.8; HIF activator: 13.4*; Beta cell apopt: -6.4; PfHsp90 set2: -4.9

What do the screens show for `Cc1ccc2nc(C)c(CN3CCN(c4ccc([N+](=O)[O-])cc4Cl)CC3)n2c1`?
SKKanGAS inh: 7.2; CSC inhib: 2.4; T cruzi inh: 41.5; HIF activator: 0.6; Beta cell apopt: 104.2*; PfHsp90 set2: 28.8

What do the screens show for `COC(=O)c1c(NC(=O)CC2SC(N)=NC2=O)sc2c1CCC(C)C2` (stereo not drawn)?
SKKanGAS inh: 5.1; CSC inhib: 9.5; T cruzi inh: 12.4; HIF activator: -0.1; Beta cell apopt: -8.8; PfHsp90 set2: -5.8

What do the screens show for `Cc1ccccc1NC(=S)N1CCN(c2ccccc2)CC1`?
SKKanGAS inh: -1.0; CSC inhib: -27.2; T cruzi inh: -3.5; HIF activator: 0.5; Beta cell apopt: -6.4; PfHsp90 set2: -2.7

How did S=C(Nc1ccc(Cl)cc1)c1nc2ccccc2[nH]1 do in these assays?
SKKanGAS inh: 76.4*; CSC inhib: 45.9; T cruzi inh: 47.0; HIF activator: 2.2; Beta cell apopt: 42.7; PfHsp90 set2: -10.9

Results for Cc1ccc(-c2nn(-c3ccccc3)cc2/C=N/n2c(-c3cccs3)n[nH]c2=S)cc1 ?
SKKanGAS inh: 55.0*; CSC inhib: 46.0; T cruzi inh: 16.7; HIF activator: 1.2; Beta cell apopt: 8.7

What do the screens show for `O=C(COc1ccccc1C(=O)NCc1ccncc1)Nc1ccc(Br)cc1`?
SKKanGAS inh: -4.3; CSC inhib: 17.3; T cruzi inh: 57.2*; HIF activator: -0.1; Beta cell apopt: 2.9; PfHsp90 set2: 21.9

Results for CCCCCCCC(=O)Oc1ccc(C(=O)Nc2cc(C)on2)cc1 ?
SKKanGAS inh: 1.8; CSC inhib: -6.9; T cruzi inh: -10.6; HIF activator: -3.0; Beta cell apopt: 1.3; PfHsp90 set2: -8.1

What do the screens show for `CC1=C(C(=O)Nc2ccc([N+](=O)[O-])cc2)C(c2cccc(C(F)(F)F)c2)NC(=S)N1c1ccccc1` (stereo not drawn)?
SKKanGAS inh: 50.4*; CSC inhib: 32.7; T cruzi inh: 57.1*; HIF activator: 0.2; Beta cell apopt: 6.1

Screening data (PubChem BioAssay)
